Screening results deposited in PubChem BioAssay by several laboratories.
This excerpt belongs to a sample that is enriched for hits.
A1 inh = inhibitors of the anti-apoptotic protein A1, read as caspase activation | MEF A1-2A-BIM cells, Caspase-Glo 3/7 luminescence, 3 h; percent of clofoctol response, vehicle zero | caspase activation, % (concentration not given with the values) | hit rate 0.066% among 330,000 | AID 2462;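 active = over half of replicate activation scores above 10%, or exactly half above 10 with the replicate mean above 10; inconclusive = replicate mean below 10 yet half the replicates above 10; inactive = over half of replicates below 10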
XBP1 UPR activ = activators of adaptive arm of unfolded protein response (XBP1); activation, % at 20 µM; AID 463104; CHO-XBP1 luciferase reporter, IRE1-XBP1 UPR activation, luminescence; percent of tunicamycin response, DMSO as zero; hit rate 0.33% among 330,000;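 active = versus positive control, 20 µM dose yields 30% or more activation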;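 also: 100% = tunicamycin at 10 µg/mL and 0% = DMSO only wells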
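Assay system: CHO-XBP1 luciferase reporter cells; Schedule: 6 h treatment, 37 °C; Detection: glow luminescence from Steady-Glo reagent; Benchmarks: high control tunicamycin 10 µg/mL final, low control DMSO vehicle only.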
CHOP inh = inhibitors of CHOP induction in ER stress response; inhibition, % at 10 µM; CHO-K1 CHOP-promoter luciferase, tunicamycin-induced, 15-18 h; AID 2732; hit rate 3.8% among 220,000;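 active = compounds that reduced the stress-induced luciferase reporter signal by more than about 70% of percent inhibition, limit read from the data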;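 also: 0% = tunicamycin plus vehicle and 100% = wells without tunicamycin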
UPR CHOP act = activators of apoptotic arm of unfolded protein response (CHOP); CHO-CHOP luciferase reporter, UPR activation, luminescence; percent of tunicamycin response over DMSO baseline; hit rate 0.34% among 330,000; activation, % at 10 µM;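 active = at 10 µM dose, activation of 40% or more, normalized to positive control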;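 also: 100% = tunicamycin at 10 µg/mL and 0% = DMSO alone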
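Assay system: CHO-CHOP cells, stable luciferase reporter of PERK-eIF2a-CHOP signalling / Buffer or medium: F12 plus 10% serum / Compound dosing: one dose, 10 µM in 0.5% DMSO / Times: 6 h compound treatment, 37 °C / Technique: luciferase luminescence / Read-out: % reporter activation, DMSO baseline versus tunicamycin full activation / Benchmarks: tunicamycin and DMSO controls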
The depositor's hits bear a star; ? = inconclusive; . = not tested or not shown.

SMILES | A1 inh | XBP1 UPR activ | CHOP inh | UPR CHOP act
COC(=O)c1c(NC(=O)CSc2ncnc3c2cnn3-c2ccccc2Cl)sc2c1CCCC2 | -1 | -2 | 14 | -3
CCCCOc1ccc(C(C)NC(=O)CCS(=O)(=O)Cc2ccccc2F)cc1 (stereo not drawn) | 0 | -2 | 71* | 1
CCCSc1nc(N2CCOCC2)c2c(c1C#N)CC(C)(C)SC2 | 0 | -5 | 78* | -1
CCC(=O)NCCn1c(C)cc2ccccc21 | 0 | -2 | -3 | 0
Cc1cc(C)cc(N=Cc2c(O)c3ccccc3oc2=O)c1 | 10* | 29 | 55 | 10
O=C(CSc1ccc(Cl)cc1)Nc1cccc(-c2nc3ncccc3o2)c1 | 0 | 0 | 73* | 1
CCOc1ccccc1NC(=O)c1cccc(NC(=O)C2CCCC2)c1 | 0 | -5 | . | 1
Cc1ccc(-n2nnnc2SCC(=O)Nc2sc(C)c(C)c2C#N)cc1C | 1 | 3 | 83* | -2
COc1cccc(NC(=O)Nc2ccc(C(C)(C)C)cc2)c1 | . | 0 | 93* | 6
C/C=C/C(=O)Nc1nnc(-c2ccccc2C)s1 | 0 | 0 | 85* | 7
CC(C)CC(=O)NC(=S)NNC(=O)c1ccc([N+](=O)[O-])cc1 | 1 | -2 | 29 | 0
CCc1cccc(NC(=O)CCS(=O)(=O)c2cccc3nonc23)c1 | -1 | 0 | 83* | -1
CCC(CC)NC(=O)CN1CCN(S(=O)(=O)c2cccs2)CC1 | . | -3 | . | 0
O=C(CSc1nc2ncc(Cl)cc2[nH]1)c1c[nH]c2ccccc12 | 0 | 1 | 26 | 1
CCOC(=O)C1=C(C)NC(=S)NC1c1ccc(-c2cccc(Cl)c2C)o1 (stereo not drawn) | 0 | -3 | 75* | -5
CC(C)(C)C(=O)Cn1ncc(N2CCCC2)c(Br)c1=O | 0 | -1 | 12 | 4
CS(=O)(=O)N(CC(O)CON=C1c2ccccc2-c2ccccc21)c1ccc(F)cc1 (stereo not drawn) | 1 | 1 | 73* | 2
O=C(Nc1cccc(F)c1)C1CCN(C(=O)NCc2ccccc2)CC1 | 0 | -7 | . | 0
CCOC(=O)C1=C(Cn2cnc3ccccc32)NC(=O)NC1c1cc(C)ccc1C (stereo not drawn) | 0 | -5 | 89* | -5
CCc1cc2c(=O)c(-c3ccc(F)cc3)c(C)oc2cc1OCC(=O)O | 0 | 1 | 14 | 1
CC(=O)N(C(C)=O)c1nc(-c2ccccc2)cn1/N=C/c1cccc([N+](=O)[O-])c1 | 0 | 0 | 92* | -2
COc1ccccc1NC(=O)Cn1nnc(-c2ccccc2NC(=O)c2cnccn2)n1 | 0 | 3 | 90* | 2
COc1ccc(S(=O)(=O)N2CCCC2CNC(=O)C(=O)Nc2cccc(F)c2)cc1 (stereo not drawn) | 0 | -4 | . | 0
NC(=O)CC(NC(=O)Cc1ccc(Br)cc1)c1ccc(N2CCN(c3ccc(F)cc3)CC2)c([N+](=O)[O-])c1 (stereo not drawn) | 0 | -5 | 85* | -2
Cc1nc(N2CCCCC2)c2c(C)c(C(=O)Nc3ccccc3C(F)(F)F)sc2n1 | 1 | -1 | 71* | 0
SMILES | A1 inh | XBP1 UPR activ | CHOP inh | UPR CHOP act
COc1cc(NC(=O)Cc2cccc3ccccc23)c(C(=O)O)cc1OC | 1 | -3 | . | 7
COc1ccc(C(=O)Nc2ccccc2C(=O)NCCN2CCOCC2)cc1OC | 2 | 0 | . | 1
CCOC(=O)Cc1cnc(NC(=O)NC(C(=O)OCC)(c2ccccc2)C(F)(F)F)s1 (stereo not drawn) | 0 | 5 | 85* | 3
Cc1cccc(NC(c2ccc(C)s2)c2ccc3ccc(C)nc3c2O)n1 (stereo not drawn) | -1 | 2 | 24 | 93*
CC(C)(C)Nc1nc(SCc2ccccc2)nc(N2CCOCC2)n1 | 1 | 1 | 74* | -3
C=CCN=C1NN=C(c2cc(C)n(CCOC)c2C)CS1 | -1 | -7 | 80* | -10
COc1cccc(C(=O)NCC2(c3ccc(OC)c(OC)c3)CCCC2)c1 | 0 | -3 | . | -3
O=C(Cn1nnc(-c2ccccc2Cl)n1)N/N=C/c1ccc(-c2cccc(Cl)c2)o1 | 0 | -2 | 74* | 0
CCOC(=O)C(=N/O)/C(C)=N/NC(=O)C(=O)Nc1ccc(Cl)cc1 | 0 | -2 | 73* | 6
CCOC(=O)N/N=C/c1c(C)nn(-c2ccccc2Cl)c1Cl | 0 | 6 | 15 | 5
Cc1ccc(NC(=S)N2CCN(CCN3C(=O)c4cccc5cccc(c45)C3=O)CC2)cc1 | 0 | -1 | 19 | 2
CC1(C)SC(=S)N(NC(=O)Nc2cccc3ccccc23)C1N(O)C(=O)Nc1ccccc1 (stereo not drawn) | 0 | 4 | 100* | 2
CCN1CCN(Cc2ccc(NC(=O)c3ccc(C)c(NC(=O)c4nccnc4N)c3)cc2C(F)(F)F)CC1 | 0 | -1 | 79* | -2
Cc1ccc(C2OCC3(CO2)COC(c2ccc(C)cc2)OC3)cc1 (stereo not drawn) | 0 | -2 | 80* | -2
O=C(CNc1ccc2ccccc2c1)N/N=C/C=C/c1cccc([N+](=O)[O-])c1 | 1 | -1 | 90* | 1
CCN(CC)CC(O)Cn1c2ccccc2c2ccccc21 (stereo not drawn) | 1 | -1 | -17 | 0
O=C(c1cccs1)N1CCN(CCCc2ccccc2)CC1 | -1 | -1 | 75* | -1
CCOc1cc(-c2cc(-c3ccc(C)cc3)nc(N)c2C#N)ccc1O | 1 | 7 | 70* | 2
C/C=C/Cn1c(SCc2ccc(Cl)cc2)nc2c1c(=O)[nH]c(=O)n2C | 0 | 13 | 76* | 1
Cc1sc(NC(=O)CCl)c(C(=O)c2ccccc2)c1C | 0 | -7 | 108* | -6
O=S(=O)(Cc1ccccc1)N(O)c1ccccc1 | -1 | -7 | . | 0
C#C[C@]1(O)CC[C@H]2[C@@H]3CCc4cc(OC5CCCC5)ccc4[C@H]3CC[C@@]21C | 1 | 6 | 43 | 4
Cc1ccc(C)c(NC(=O)Cc2coc3cc4c(cc23)CCC4)c1 | 2 | -4 | 85* | 0
COc1cc(C(C[N+](=O)[O-])c2c(-c3ccccc3)cc3ccccn23)cc(OC)c1OC (stereo not drawn) | 0 | -4 | -37 | 32
Cc1cc(-n2c(SCC(=O)NCc3cccs3)nc3n[nH]c(C)c3c2=N)ccc1Cl | 0 | 9 | 81* | 7
O=C(COc1ccc([N+](=O)[O-])cc1Cl)N(C1CCCCC1)C1CCS(=O)(=O)C1 (stereo not drawn) | . | 5 | . | 0
CCCOc1cccc(C(=O)NCCNC(=O)c2cnccn2)c1 | 0 | 3 | . | 0
COc1ccccc1NC(=O)c1cc2c(cc1Cl)N1CCCCCC1=NS2(=O)=O | 0 | -1 | . | 0
C/C(=N\NC(=O)CNC(=O)C(c1ccccc1)c1ccccc1)c1ccccc1 | 0 | -2 | -3 | -1
